Assay results from ChEMBL document CHEMBL4330069, “Boosting the efficacy of anti-MRSA β-lactam antibiotics via an easily accessible, non-cytotoxic and orally bioavailable FtsZ inhibitor” (Eur J Med Chem, 2019).
Activity calls are given as the source filed them. The calls are words filed in the database; no cut-off is given here.

Columns and labels:
Staphylococcus aureus [1] = assay: Antibacterial activity against multidrug-resistant Staphylococcus aureus ATCC 43300 infected in BALB/C mouse assessed as mouse survival at 50 mg/kg, ip bid measured after 5 days relative to control; format: functional
Staphylococcus aureus [2] = assay: Antibacterial activity against Staphylococcus aureus ATCC BAA-41 at […] after 24 hrs by time kill assay; format: functional, organism-based
Method in brief: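 Time-kill assay. S. aureus BAA-41 was grown in CA-MH broth to mid-log phase (OD595 0.8), then diluted to 5×10^5 CFU/mL. […] Samples were taken at 0–24 h and plated on drug-free CA-MH agar for 24 h. Triplicates.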

[3] = target: T1, Cell division protein FtsZ (Staphylococcus aureus) (UniProt P0A031); assay: Inhibition of Staphylococcus aureus N-terminal 6His-tagged FtsZ polymerization expressed in Escherichia coli BL21 (DE3) at 100 uM relative to control
T1 sequence (whole entry): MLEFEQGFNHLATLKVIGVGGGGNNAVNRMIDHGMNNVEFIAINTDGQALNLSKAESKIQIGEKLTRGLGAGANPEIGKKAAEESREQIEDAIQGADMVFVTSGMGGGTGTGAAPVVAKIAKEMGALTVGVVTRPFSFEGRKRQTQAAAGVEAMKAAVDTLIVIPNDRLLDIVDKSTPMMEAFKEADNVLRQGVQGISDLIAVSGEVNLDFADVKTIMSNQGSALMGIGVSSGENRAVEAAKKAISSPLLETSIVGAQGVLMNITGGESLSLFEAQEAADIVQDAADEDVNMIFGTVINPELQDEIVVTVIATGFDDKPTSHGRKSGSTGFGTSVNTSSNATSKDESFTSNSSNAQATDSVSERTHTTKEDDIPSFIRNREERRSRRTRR
Method in brief: (§1)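 Purified S. aureus FtsZ polymerization with GTP, followed as light scattering (absorbance 600 nm) over time. Compound was tested at 12.5–100 µM against a 1% DMSO vehicle, and inhibition was read at 500 s. Triplicate.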

[4] = target: T1, Cell division protein FtsZ (Staphylococcus aureus); assay: Inhibition of Staphylococcus aureus N-terminal 6His-tagged FtsZ polymerization expressed in Escherichia coli BL21 (DE3) assessed as short strands at 100 uM in presence of GTP by TEM analysis
Method in brief: (§2)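 Purified S. aureus FtsZ was incubated with GTP and compound at 0, 50 or 100 µM. Filaments were then imaged by transmission electron microscopy.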

[5] = target: T1, Cell division protein FtsZ (Staphylococcus aureus); assay: Inhibition of Staphylococcus aureus N-terminal 6His-tagged FtsZ polymerization expressed in Escherichia coli BL21 (DE3) assessed as reduction in filament formation in presence of GTP by TEM analysis; method in brief: as §2
[6] = target: T1, Cell division protein FtsZ (Staphylococcus aureus); assay: Inhibition of Staphylococcus aureus N-terminal 6His-tagged FtsZ GTPase expressed in Escherichia coli BL21 (DE3) at 100 uM
Staphylococcus aureus [7] = assay: Synergistic bactericidal activity against Staphylococcus aureus ATCC BAA-41 at 1 to 16 times MIC in presence of methicillin up to 24 hrs by time kill assay; format: functional, organism-based
Method in brief: (§3)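 Colony of strain grown 16 h in CA-MH broth at 37 °C with shaking, diluted 100-fold and grown to mid-log (OD595 0.8), then set at 5×10^5 CFU/mL. […] Sampled at 0, 2.5, 5, 7.5, 21, 24 h, diluted and plated on drug-free CA-MH agar, 24 h at 37 °C; triplicates.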

[8] = target: T1, Cell division protein FtsZ (Staphylococcus aureus); assay: Inhibition of Staphylococcus aureus N-terminal 6His-tagged FtsZ polymerization expressed in Escherichia coli BL21 (DE3); method in brief: as §1
[9] = target: T1, Cell division protein FtsZ (Staphylococcus aureus); assay: Inhibition of Staphylococcus aureus N-terminal 6His-tagged FtsZ polymerization expressed in Escherichia coli BL21 (DE3) at 50 uM relative to control; method in brief: as §1
[10] = target: T1, Cell division protein FtsZ (Staphylococcus aureus); assay: Inhibition of Staphylococcus aureus N-terminal 6His-tagged FtsZ polymerization expressed in Escherichia coli BL21 (DE3) assessed as thin strands at 100 uM in presence of GTP by TEM analysis; method in brief: as §2
[11] = target: T1, Cell division protein FtsZ (Staphylococcus aureus); assay: Inhibition of Staphylococcus aureus N-terminal 6His-tagged FtsZ polymerization expressed in Escherichia coli BL21 (DE3) assessed as reduced strands at 100 uM in presence of GTP by TEM analysis; method in brief: as §2
[12] = target: T1, Cell division protein FtsZ (Staphylococcus aureus); assay: Inhibition of Staphylococcus aureus N-terminal 6His-tagged FtsZ polymerization expressed in Escherichia coli BL21 (DE3) assessed as single strands at 100 uM in presence of GTP by TEM analysis; method in brief: as §2
[13] = target: T1, Cell division protein FtsZ (Staphylococcus aureus); assay: Inhibition of Staphylococcus aureus N-terminal 6His-tagged FtsZ polymerization expressed in Escherichia coli BL21 (DE3) at 25 uM relative to control; method in brief: as §1
Staphylococcus aureus [14] = assay: Synergistic antibacterial activity against Staphylococcus aureus ATCC BAA-41 at 1 to 16 times MIC in presence of methicillin after 21 hrs by time kill assay; format: functional, organism-based; method in brief: as §3

Compound | Activity (Staphylococcus aureus [1]) [%] | Activity (Staphylococcus aureus [2]) | inhibition [3] [%] | inhibition [4] | inhibition [5] | inhibition [6] | Activity (Staphylococcus aureus [7]) | inhibition [8] | inhibition [9] [%] | inhibition [10] | inhibition [11] | inhibition [12] | inhibition [13] [%] | Activity (Staphylococcus aureus [14])
CCCCCCCCCNc1ccc(F)c(C(N)=O)c1F.Cl | 33 | – | – | – | – | – | – | – | – | – | – | – | – | –
CCCCCCCCCNc1ccc(F)c(C(N)=O)c1F | – | inactive | 47 | Active | Dose-dependent effect | inactive | Active | Dose-dependent effect | 39 | Active | Active | Active | 34 | Active
